The source of these data is the EternaBench riboswitch data.

This series concerns MS2 coat protein. The series is described as follows: apparent Kd, MS2 coat protein; higher = weaker binding; RNA-MaP array; tryptophan 2.4 mM where present. The gist of the method: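 On Illumina sequencing-chip clusters, designs were transcribed by stalled E. coli RNA polymerase and titrated with SNAP-549-labelled MS2 coat protein (0.7 or 1.5 nM, doubling to 3 µM), without and then with constant ligand, in 100 mM Tris-HCl pH 7.5, 80 mM KCl, 4 mM MgCl2, BSA, DTT, yeast tRNA and Tween-20. Apparent Kd is the median of filtered per-cluster curve fits to green signal normalised to red-channel RNA signal and control-cluster median Fmax.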

Setting [1] is: designed as: OFF switch for tryptophan, no ligand.
[2] abbreviates: ligand present: tryptophan, designed as: OFF switch for tryptophan.
The mark [3] stands for this setting: designed as: ON switch for tryptophan, no ligand.
The mark [4] stands for this setting: ligand present: tryptophan, designed as: ON switch for tryptophan.

What is called apparent Kd is a dissociation constant that holds for the conditions of the assay.

In the case of “GGCCCGGACUUGGAAUGGGUGUUUCCCUCACGAGGACCGGUACGGCCGCCACUCGAAGACAUGAGGAUCACCCAUGUAGUCGACA”, the “apparent Kd” value is, setting by setting: under setting [1], 44.9 nM; under setting [2], 12.5 nM.
On to “AAUCAUGGAAACAUGACAUGAGGAUUACUCCGAGGACCGGUACGGCCGCCACUCGCGAGGAGGCGGACAUGAGGAUCACCCAUGU”, for which the “apparent Kd” value reads like this: under setting [3], 185 nM; under setting [4], 40.2 nM.
On to “AAUUAUCAGUCGGCCGCCACUGACACAUGAGGAUCACCCAUGUAAUAUGGGUAAAAUUAACUGAACAGGACCGGGACAAAUGCUA”, for which the “apparent Kd” value turned out to be 381 nM under setting [3] and 649 nM under setting [4].
Turning to “GCUAGGUCAUCGGCCGCCACUAACGAUGGCUCCAACAUGAGGAUCACCCAUGUGCCACAUGCGCAUAGGACCGGGAUGACCUAGC”, the “apparent Kd” value under setting [3] turned out to be 13 nM and the “apparent Kd” value under setting [4] turned out to be 10.5 nM.
In the case of “AAGACAUGAGGAUCACCCAUGUCGUGUGAACGAGGACCGGUACGGCCGCCACUCGUUUGAAAAUAAACGAAUGCGGCCUGGGAAA”, the “apparent Kd” value runs as follows: under setting [1], 11 nM; under setting [2], 14.2 nM.
On the same counts, the results for “AAUGUGAAGGCGGCCGCCACUGAUAAUAGACAUGAGGAUCACCCAUGUAUAAAUCCUCAAUAAGACAGGACCGGGCCAUCUACGU” are 105 nM and 123 nM.
For the sequence “GCAUCCUAGUCGGCCGCCACUGACAUGAGGAUCACCCAUGUACAUGAGGAUCACCCAUGUUGUAACAGGACCGGGACUAGGAUGC”, the “apparent Kd” value under setting [3] amounted to 99.7 nM and the “apparent Kd” value under setting [4] was 49.5 nM.
For “GGUUACUCUACGGCCGCCACUGUAAAGUAAAUAUUAAUGUACAUGACAUGAGGAUCACCCAUGUACAGGACCGGGUAGUGUAACC”, the “apparent Kd” value under setting [3] came to 42.8 nM and the “apparent Kd” value under setting [4] came to 18.5 nM.
On the same counts, the results for “UUAUAUACUACGGCCGCCACUGAACAUGAGGAUCACCCAUGUAAUGUUCAGACGUCUUUAGACGACAGGACCGGGUAGAAUUAAA” are 119 nM and 109 nM.
The matching figures for “UAGUCCGCGACGGCCGCCACUCGCUGAUGCACAUGUGUCCGGGACAUGAGGAUCACCCAUGUUUCGAGGACCGGGUCGAUCCUAA”: 78.2 nM and 57 nM.
For “AGCGCGGUGAUGGUAGCCGGACGCUAGGUACGAGGACCGGUACGGCCGCCACUCGGAGUCCUACGACAUGAGGAUCACCCAUGUA”, the “apparent Kd” value was 99.3 nM under setting [3] and 46.8 nM under setting [4].
Take “GAGUAGAGGACGGCCGCCACUAAACAUGAGGAUCACCCAUGUCGUGAUCCGUUACCUAGAGUAGAUAGGACCGGGUCAUAUAGUC”: the “apparent Kd” value by setting is: under setting [1], 26.4 nM; under setting [2], 21.3 nM.
Regarding “CCAUCUUCAUCGGCCGCCACUGAACCAAGGAGACAUGAGGAUCACCCAUGUAUGGGAAACCAUCAUAGGACCGGGAUGAAGGUGG”, the “apparent Kd” value was 36.1 nM under setting [3] and 30.9 nM under setting [4].
On the same counts, the results for “UGCAUUAUACAUGGAUCACCCAUGUAGACACGAGGACCGGUACGGCCGCCACUCGGAAGAGGAAACAUGAGGAUCACCCAUGUGA” are 78.5 nM and 78.2 nM.
Turning to “ACGCCCGCCUCACAUGAGGAUCACCCAUGUCGAGGACCGGUACGGCCGCCACUCGUCGUCGGUAAUACGGGCGUUGAAUAAUAUA”, the “apparent Kd” value was 11.5 nM under setting [1] and 49.7 nM under setting [2].
Take “AUUCAUGGAAACAUGACAUACAUAACCGGUCGAGGACCGGUACGGCCGCCACUCGUUUGGAGGCACAUGAGGAUCACCCAUGUUA”: the “apparent Kd” value under setting [3] stood at 23.7 nM and the “apparent Kd” value under setting [4] amounted to 24.5 nM.
The matching figures for “UAAUGCAGGUCGGCCGCCACUACAAACAUGAGGAUCACCCAUGUAGUUACUGGGUGAAGUGGCAGUAGGACCGGGACCUGCAUAA”: 289 nM and 342 nM.
The matching figures for “GCAUCCUAGUCGGCCGCCACUGCAACAUGAGGAUCACCCAUGUCUGCAUCUUCAUGAUGCAGUAGCAGGACCGGGACUAGGAUGC”: 185 nM and 20.2 nM.
Regarding “CCAUAAGUACCGGUCCUCAGAUCCUCAUGACGAGGACCGGUACGGCCGCCACUCGAAACAUGAGGAUCACCCAUGUAAUAAUAUU”, the “apparent Kd” value came to 27.9 nM under setting [1] and 21 nM under setting [2].
Consider “GACGCAUGAGUUGUAAAAGCUCAUGGGUCGCGAGGACCGGUACGGCCGCCACUCGGCUGUACAUGAGGAUCACCCAUGUCAGGGU”, for which the “apparent Kd” value under setting [3] was found to be 275 nM and the “apparent Kd” value under setting [4] was 580 nM.
For “GAGCGCGUGGACUGGCGUGCUCCGCUCCGUCGAGGACCGGUACGGCCGCCACUCGACAUGAGGAUCACCCAUGUGUGCGCUCGCG”, the “apparent Kd” value by setting is: under setting [1], 51.5 nM; under setting [2], 96.3 nM.
“AGCACAUGAGGAUCACCCAUGUGUCGGUACCGAGGACCGGUACGGCCGCCACUCGCAGGACAUGAGGAUCACCCAUGUGCCGCCG”: the “apparent Kd” value under setting [3] came to 25.1 nM and the “apparent Kd” value under setting [4] amounted to 25.4 nM.
For the sequence “AAUAAACAUGAGGAUCACCCAUGUAGGGUGCGAGGACCGGUACGGCCGCCACUCGGGUGAAAACAUGAGGAUCACCCAUGUAAAA”, the “apparent Kd” value reads like this: under setting [1], 200 nM; under setting [2], 363 nM.
The matching figures for “GGGUCAGGCGCGGCCGCCACUGCGGUGAUGUGACAUGAGGAUCACCCAUGUUGUCAUGUGGCACAUAGGACCGGGCGCCUGGCCC”: 29.2 nM and 31.6 nM.
Consider “GUCGGUACGUCGGCAAAGCCGAUGUGCCAGCGAGGACCGGUACGGCCGCCACUCGUACAUGAGGAUCACCCAUGUCCGGUCCGGC”, for which the “apparent Kd” value is, setting by setting: under setting [3], 69.2 nM; under setting [4], 70.7 nM.
On the same counts, the results for “AACACAUGAGGAUCACCCAUGUUCUCGUGUCGAGGACCGGUACGGCCGCCACUCGGUUCUCGCGAGGAUGGUCAAAGACUAUCCA” are 47.7 nM and 42 nM.
In the case of “AGAUUCGACACGGCCGCCACUUUCAGUGGCUGGUGUCAUGGUGCACAUGAGGAUCACCCAUGUGGAAGGACCGGGUGUUGAGUCU”, the “apparent Kd” value reads like this: under setting [1], 12.2 nM; under setting [2], 58.4 nM.
As to “ACGUUGUAGUCGGCCGCCACUGUUUUCAUGUUCAACAUGAGGAUCACCCAUGUACCUUUUUUUAUCAGGACCGGGACGUAUUCGA”, the “apparent Kd” value by setting is: under setting [3], 93.2 nM; under setting [4], 40.7 nM.
For “GGCACAUAGUCGGCCGCCACUAGGGUGUAGUGGAAUAACAUGAGGAUCACCCAUGUAUUUGGGACUAGGACCGGGACUAUGUGCC”, the “apparent Kd” value runs as follows: under setting [1], 25.2 nM; under setting [2], 20 nM.
Consider “GUUGGAUACUCGGCCGCCACUGAGAGAGUCAUGUGAACAUGAGGAUCACCCAUGUAAUAUAUAUACAGGACCGGGAGUGUUGUAA”, for which the “apparent Kd” value came to 21.6 nM under setting [1] and 16.8 nM under setting [2].
The matching figures for “AUAAUUGGGUUAAUUAGUUUUAGGUCCAGUCGAGGACCGGUACGGCCGCCACUCGUUCCGAGAUACAUGAGGAUCACCCAUGUUA”: 32.9 nM and 34.1 nM.
Turning to “UUAUAUACUACGGCCGCCACUGAACAUGAGGAUCACCCAUGUAAUGUUCAGAUUUUUUUUUUUUACAGGACCGGGUAGAAUUAAA”, the “apparent Kd” value reads like this: under setting [3], 159 nM; under setting [4], 133 nM.
As to “CGUAUUGGAAACAGUACGAGUGAUCCGGUCCGAGGACCGGUACGGCCGCCACUCGAAAUAAAUAAACAUGAGGAUCACCCAUGUA”, the “apparent Kd” value under setting [1] is 18.6 nM and the “apparent Kd” value under setting [2] stood at 28.4 nM.
On the same counts, the results for “UAAUCCGGUCCUCGAUAAUCCUCAUGUAAACGAGGACCGGUACGGCCGCCACUCGAUAACAUGAGGAUCACCCAUGUAAUAAUAA” are 89.5 nM and 46.5 nM.
“GGCACAUAGUCGGCCGCCACUACUAACACCUCAGACAACAUGAGGAUCACCCAUGUUCCAGAGUGUAGGACCGGGACUAUGUGCC”: the “apparent Kd” value is, setting by setting: under setting [3], 11.6 nM; under setting [4], 10.5 nM.
For “CGAGUAAGUUCAAUCGAAUAACGGUUUUCGCGAGGACCGGUACGGCCGCCACUCGUGUGAUAUCACACAUGAGGAUCACCCAUGU”, the “apparent Kd” value was determined as 77.6 nM under setting [3] and 47.4 nM under setting [4].
Regarding “AGAUUCGACACGGCCGCCACUCGUGACGGAUUUCCGAGUGUCGAACAUGAGGAUCACCCAUGUCCGAGGACCGGGUGUUGAGUCU”, the “apparent Kd” value was found to be 34.1 nM under setting [1] and 522 nM under setting [2].
On the same counts, the results for “UAACAUGAGGAUCACCCAUGUAUACUAAGUCGAGGACCGGUACGGCCGCCACUCGAAAUUGAAGAAUUGGCGGUAAAUGUAAGUA” are 12.2 nM and 12.5 nM.
“UAUGAGCGCACGGCCGCCACUGUCUUCAUCUGUUUGUCUACAUGAGGAUCACCCAUGUUGGUUUACAGGACCGGGUGCAACUAUG”: the “apparent Kd” value by setting is: under setting [3], 27.8 nM; under setting [4], 22.4 nM.
Turning to “GGGACUAGAUCGGCCGCCACUGAUGGGACAUGAGGAUCACCCAUGUACGAAGUGAUCCAAUAAAUCAGGACCGGGAUCACUUGUA”, the “apparent Kd” value runs as follows: under setting [1], 125 nM; under setting [2], 225 nM.
On to “UAACAUGAGGAUCACCCAUGUUUGAAGGAACGAGGACCGGUACGGCCGCCACUCGACGAGUGGAUGAGAAGUGGGAUAGUGUGCU”, for which the “apparent Kd” value is, setting by setting: under setting [3], 13.2 nM; under setting [4], 13.8 nM.
Take “UAUUAUCAGUCGGCCGCCACUGACACAUGAGGAUCACCCAUGUAAUUUGGGUUAUAUAUAAAUUACAGGACCGGGACAAAGGCUA”: the “apparent Kd” value turned out to be 358 nM under setting [1] and 295 nM under setting [2].
“UAAACUACACAUGAGGAUCACCCAUGUGGCCGAGGACCGGUACGGCCGCCACUCGUGUGUUAAUAAAAGAACUGCAAGGUUCUGU”: the “apparent Kd” value under setting [3] worked out at 350 nM and the “apparent Kd” value under setting [4] is 84 nM.
On the same counts, the results for “GGUUACUCUACGGCCGCCACUGAUUAUUUAUAGUCCUGUACAUAAACAUGAGGAUCACCCAUGUACAGGACCGGGUAGUGUAACC” are 34.9 nM and 35.6 nM.
Regarding “AGAUUCGACACGGCCGCCACUUGGAGUGGCUGCUAGCAUGUUACACAUGAGGAUCACCCAUGUCUAAGGACCGGGUGUUGAGUCU”, the “apparent Kd” value under setting [1] is 41.1 nM and the “apparent Kd” value under setting [2] amounted to 216 nM.
